Test: Toxicity liver stage against HepG2, at 10uM
Format: cell-based
Set-up: test concentration 10 uM, cell line HepG2-A16-CD81EGFP
Settings: human, HepG2-A16-CD81EGFP cells; read-out: INHIBITION
Summary of the method: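 Uninfected HepG2-A16-CD81EGFP cells, 3 × 10^3 per well, 1536-well, plated on prespotted compound at 10 μM final, parasite-free screening media added to match infected plates; puromycin 10 μM positive, DMSO 0.5% negative; run in parallel with 48 h PbLuc assay at 37 °C, 5% CO2; viability by CellTiter-Glo luminescence, normalized to controls.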

Structure (SMILES) | cytotoxicity at 10 µM
Cc1cnc(NCCc2c[nH]cn2)nc1-c1ccnn1C | -2.53%
COc1cc2nc(C)n(CC(=O)O)c(=O)c2cc1OC | 5.68%
Cc1nnc(NCc2ccc(SC(F)F)cc2)o1 | 6.48%
O=C1Nc2ccccc2C12CCN(c1nccs1)CC2 | -0.449%
CCC(=O)NC1CCCN(Cc2ccc(-n3ccnc3)cc2)C1 (stereo not given) | -47.8%
Cn1ncc(CN2CCc3onc(-c4cccc(F)c4)c3C2)c1C1CC1 | 1.31%
O=C(CCc1nnc(-c2ccsc2)o1)NCC1CCN(C2CC2)C1 (stereo not given) | -1.73%
COC(=O)NCC(=O)N1CCC(c2nc3cc(F)ccc3[nH]2)CC1 | 3.67%
CN(C)C(=O)CN1CCc2onc(-c3ccccc3F)c2C1 | 2.45%
COc1ccc2c(c1)C(NCCc1ccccn1)CCCO2 (stereo not given) | -6.03%
O=C(NCCN1CCNC1=O)c1cc(-c2ccc(O)cc2)n[nH]1 | 6.27%
Cc1nnc([C@]23COC[C@H]2CN(Cc2cnn(C)c2)C3)o1 | -3.77%
CN(C)c1ccc(-c2cc(C(=O)O)cc(S(=O)(=O)NC3CC3)c2)cc1 | 16.5%
CCn1cc(S(=O)(=O)N2CCN(S(=O)(=O)c3ccc(Br)s3)CC2)c(C)n1 | 4.64%
Cc1cc(CN2CCN(C(=O)NCCc3csc(C)n3)CC2)on1 | -2.68%
Cn1cc(C2COC3(CCN(C(=O)c4cnccn4)CC3)C2)cn1 (stereo not given) | -68.5%
COC(=O)c1cccc(C(=O)N2CCN(c3ccccc3F)CC2)n1 | -10.9%
c1csc(-c2nc(CN3CCOC(Cn4cccn4)C3)co2)c1 (stereo not given) | -11.1%
CCOCCCNc1nc(CS(=O)(=O)c2ccccc2)cs1 | 9.75%
CCc1cnc(NCc2ccccc2Cn2cccn2)nc1 | -2.45%
O=C(NCc1cccnc1)Nc1cc(C(F)(F)F)c[nH]c1=O | -1.78%
CC(C)(C(=O)NCc1ccccc1F)n1cc(Br)cn1 | 0.296%
Cc1nn(C)c(C)c1NC(=O)CN1CCCC1c1c(C)nn(C)c1C (stereo not given) | -6.44%
O=C(Nc1ccccc1)N1CCC(n2cc3[nH]cccc-3c2=O)CC1 | -3.73%
COCC1c2nnn(CC3CC3)c2CCN1Cc1ccncc1 (stereo not given) | 3.37%
COc1ccc(CN2CCCCC2CNC(=O)OC(C)(C)C)cc1F (stereo not given) | -2.26%
O[C@@H]1CC(CNCc2ccccn2)(COc2cccnc2)C[C@@H]1O (stereo not given in full) | -10.3%
CC(C)NC(=O)NCC(Cc1ccc(F)cc1)C(N)=O (stereo not given) | 12.8%

Structure (SMILES) | cytotoxicity at 10 µM
Cc1ccccc1C(C)NC(=O)Cc1c(C)nc2cc(=O)[nH]n2c1C (stereo not given) | 10.8%
Cn1nc(CN2CCCC2)c2c1CN(C(=O)Nc1cccc(F)c1)CC2 | 5.98%
CCOC(=O)CC1CCCCN1C(=O)c1cc(C)oc1C (stereo not given) | 5.44%
CN1C(=O)C(C)(C)COc2ccc(NS(=O)(=O)Cc3ccccc3)cc21 | 8.2%
N#Cc1ccc(C(=O)N2CC(c3nc(-c4ncccn4)no3)C2)cc1 | -0.713%
O=C(Nc1cc(-c2ccncc2)no1)C1CCC1 | -12.6%
CCN1CCOCC2(CCCN(C(=O)c3cnccn3)C2)C1 (stereo not given) | 6.21%
Nc1nccc(C2CCN(c3cnccn3)C2)n1 (stereo not given) | 1.43%
COc1ccc(C(N)=O)cc1NCc1nc(-c2cccs2)oc1C | 1.83%
CCc1ccc(CNC(=O)N2CCN(Cc3cc(C)on3)CC2)s1 | -7.03%
Cc1nc(CN2CCOC(CNc3cccnn3)C2)cs1 (stereo not given) | -12%
Cc1cc(N2CCOCC(Cc3ccc4[nH]ccc4c3)C2)ncn1 (stereo not given) | -3.77%
COc1ccc(CN2C[C@@H](CN(C)CCO)[C@@H](CO)C2)cc1Cl | -5.88%
CS(=O)(=O)CCCSCc1ccc(Br)c(F)c1 | 4.64%
Cc1nn(C)c2cnn(CC(=O)NCc3ccc(F)cc3)c12 | 8.27%
CC(C)N(C)CCNC(=O)N(C)CC1CCOCC1 | -17.2%
Cc1cnn(CCNCC(=O)NC(c2ccccc2)c2ccccc2)c1 | -5.73%
Cc1ccc(C2COCCN2C(=O)c2ccc(CN(C)C)cc2)o1 (stereo not given) | 0.692%
CN1CCN(CCOc2ccc(NC(=O)c3ccncc3)cc2)CC1 | -5.18%
Cc1noc(C)c1CN1CCO[C@H]2CN(Cc3cccc(F)c3)C[C@H]21 | -99.8%
Cn1ncc2c(N3CCCC(C)(O)C3)nc(-c3cccnc3)nc21 (stereo not given) | 9.98%
Cc1nc(CN2C(=O)CCC23CCN(c2ncccn2)CC3)cs1 | -7.71%
Cn1cc(S(=O)(=O)NCc2ccsc2)cn1 | 0.978%
CS(=O)(=O)CC1CCCN(C(=O)Cn2cccc(C(F)(F)F)c2=O)C1 (stereo not given) | 4.1%
Cc1ccc2[nH]c(C(=O)NCCCn3ccnn3)c(C)c2c1 | 5.36%
COCCC(=O)N1CCC2(CCCN2Cc2cccc(Cl)c2)C1 (stereo not given) | 10.6%
Cc1ccn(CCNc2ncnc3c2CCN(Cc2ncc[nH]2)CC3)n1 | -1.47%

From ChEMBL document CHEMBL4513216, “Probing the Open Global Health Chemical Diversity Library for Multistage-Active Starting Points for Next-Generation Antimalarials” (ACS Infect Dis, 2020)
